# Reference: ChEMBL document CHEMBL4425150, “l-Cystine Diamides as l-Cystine Crystallization Inhibitors for Cystinuria” (J Med Chem, 2016)
# Calls of active or inactive are those of the source. The rule behind the calls is not given here.
# Legend:
# Cystine [1] = assay: Inhibition of hexagonal L-cystine plate crystal growth assessed as step velocity for crystal growth rate at 45 uM after 25 mins by atomic force microscopic analysis relative to control
# In short: (§1)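 In situ AFM of step velocity on {100} steps of hexagonal L-cystine crystals in aqueous 2 mM L-cystine, with additive at 15, 30 or 45 μM. Result expressed as V/V0, where V0 is the velocity measured first without additive; the value is a range.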
# Cystine [2] = assay: Inhibition of hexagonal L-cystine plate crystal growth assessed as step velocity for crystal growth rate at 30 uM after 25 mins by atomic force microscopic analysis relative to control; in short: as §1
# Cystine [3] = assay: Inhibition of hexagonal L-cystine plate crystal growth assessed as step velocity for crystal growth rate at 15 uM after 25 mins by atomic force microscopic analysis relative to control; in short: as §1
# [4] = Half life in pH 7.4 phosphate buffered saline at 100 uM at 37 degC by LC-MS/MS analysis; assay type: physicochemical; settings: buffer, pH 7.4, 100 µM
# In short: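 Compound incubated in pH 7.4 phosphate buffered saline at 37 °C. Disappearance of parent followed over time by LC-MS, and half-life derived from that.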
# [5] = Drug level in 129/C57BL6 mouse urine at 29.3 umol/kg, po administered daily through gavage for 1 week measured 4 hrs post last dose by LC-MS/MS analysis; assay type: ADME, organism-based; settings: read-out: Drug uptake
# In short: (§2)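 Male mice, wild-type or Slc3a1 knockout, 4–5 per group, dosed by daily oral gavage at 29.3 μmol/kg for 1 week. Urine from each mouse collected individually over the 4 h right after the last dose. Compound in urine quantified by LC-MS/MS; pre-dose urine also tested.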
# Cystine [6] = assay: Inhibition of L-cystine crystallization assessed as concentration required to double metastable supersaturation range of L-cystine after 72 hrs by OPA/NBC derivatization based fluorescence assay
# In short: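 Test solution (5 μL) added to 500 μL supersaturated L-cystine, then held at 25 °C for 72 h and centrifuged (10000 rpm, 4 min). Supernatant diluted 2-fold, reduced with DTT (rt, 10 min), alkylated with iodoacetic acid (rt, 15 min), then derivatized with OPA/NBC (3 min). Fluorescence read at Ex 355/Em 460 nm gives L-cystine concentration. EC2x is the inhibitor concentration doubling the lower-plateau L-cystine level.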
# [7] = Drug level in SLC3A1 knock out 129/C57BL6 mouse urine at 29.3 umol/kg, po administered daily through gavage for 1 week measured 4 hrs post last dose by LC-MS/MS analysis; assay type: ADME, organism-based; settings: read-out: Drug uptake; in short: as §2
# Cystine [8] = assay: Potency index, ratio of L-cystine dimethyl ester concentration to compound concentration required to double metastable supersaturation range of L-cystine
# In short: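 Ratio is the EC2x of L-cystine dimethyl ester divided by the compound's EC2x. EC2x came from 72 h incubation at 25 °C in supersaturated L-cystine, with supernatant L-cystine measured by OPA/NBC fluorescence.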
# Cystine [9] = assay: Inhibition of hexagonal L-cystine plate crystal growth assessed as reduction in crystal mass yield at 15 to 45 uM after 25 mins by atomic force microscopic analysis
# Cystine [10] = assay: Inhibition of hexagonal L-cystine plate crystal growth assessed as induction of plate to rod crystal morphology at 15 to 45 uM after 25 mins by atomic force microscopic analysis
# Cystine [11] = assay: Inhibition of L-cystine stone formation in SLC3A1 knock out 129/C57BL6 mouse model of cystinuria at 29.3 umol/kg, po administered daily through gavage for 4 weeks; assay type: functional, organism-based
# In short: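 Male Slc3a1 knockout mice, groups of six or seven, dosed by daily gavage at 29.3 μmol/kg for 4 weeks. A parallel control group of seven mice received water only. Read-out is the fraction of mice forming stones.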
Ratio (Cystine [1]),Ratio (Cystine [2]),Ratio (Cystine [3]),t1/2 [4],concentration at 4 h [5],CD (Cystine [6]),concentration at 4 h [7],Ratio (Cystine [8]),inhibition (Cystine [9]),inhibition (Cystine [10]),SMILES,inhibition (Cystine [11])
0.3 to 0.4,0.32 to 0.5,0.52 to 0.66,19.8 days,2100 nM,0.26 µM,7590 nM,24.5,Active,Active,CN1CCN(C(=O)[C@@H](N)CSSC[C@H](N)C(=O)N2CCN(C)CC2)CC1.Cl.Cl.Cl.Cl,Active
0.29 to 0.53,0.34 to 0.58,0.44 to 0.65,46.2 days,–,0.86 µM,2090 nM,7.4,Active,Active,Cl.Cl.N[C@@H](CSSC[C@H](N)C(=O)N1CCOCC1)C(=O)N1CCOCC1,inactive
0.21 to 0.48,0.27 to 0.54,0.4 to 0.65,0.11 days,–,6.37 µM,–,–,Active,Active,COC(=O)[C@@H](N)CSSC[C@H](N)C(=O)OC,–
